Assay results taken from PMC11256359 (Biochemistry, 2024).
Positions count from the first letter of the chain named.

Columns and labels:
Assay type in all cases: binding
[1] = target: T1, hOTC (human ornithine transcarbamylase) (Homo sapiens, UniProt P00480, C303A); test: microscale thermophoresis, label-free
T1 sequence (P00480 33-354 C303A): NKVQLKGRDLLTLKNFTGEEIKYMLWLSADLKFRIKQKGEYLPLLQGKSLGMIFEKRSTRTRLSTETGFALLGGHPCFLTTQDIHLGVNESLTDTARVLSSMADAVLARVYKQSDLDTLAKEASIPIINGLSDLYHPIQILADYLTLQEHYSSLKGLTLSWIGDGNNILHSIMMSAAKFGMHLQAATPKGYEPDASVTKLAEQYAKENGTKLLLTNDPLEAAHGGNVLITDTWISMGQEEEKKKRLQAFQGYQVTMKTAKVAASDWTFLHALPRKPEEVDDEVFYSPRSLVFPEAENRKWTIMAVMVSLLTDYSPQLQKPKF
In short: (§1)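 His-tagged human OTC (WT or variants) expressed in BL21(DE3) Tuner cells with pGro7 chaperones and purified by one-step nickel chromatography. Ligand: substrate CP, serially diluted. Protein was diluted to 500 nM in 50 mM HEPES, 150 mM NaCl, 0.05% Tween, 2 mM EDTA, then mixed with CP to 250 nM final. Incubated ≥5 min at room temperature. Kd was measured by label-free MST on intrinsic tryptophan fluorescence.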

[2] = target: T2, hOTC (human ornithine transcarbamylase) (Homo sapiens, UniProt P00480, H107N); test: microscale thermophoresis, label-free
T2 sequence (P00480 33-354 H107N): T1 sequence (P00480 33-354 C303A) with H75N, A271C
In short: as §1

[3] = target: T3, hOTC (human ornithine transcarbamylase) (Homo sapiens, UniProt P00480, D263A); test: microscale thermophoresis, label-free
T3 sequence (P00480 33-354 D263A): T1 sequence (P00480 33-354 C303A) with D231A, A271C
In short: as §1

[4] = target: T4, hOTC (human ornithine transcarbamylase) (Homo sapiens, UniProt P00480, H302L); test: microscale thermophoresis, label-free
T4 sequence (P00480 33-354 H302L): T1 sequence (P00480 33-354 C303A) with H270L, A271C
In short: as §1

[5] = target: T5, hOTC (human ornithine transcarbamylase) (Homo sapiens, UniProt P00480, D263N); test: microscale thermophoresis, label-free
T5 sequence (P00480 33-354 D263N): T1 sequence (P00480 33-354 C303A) with D231N, A271C
In short: as §1

[6] = target: T6, hOTC (human ornithine transcarbamylase) (Homo sapiens, UniProt P00480); test: microscale thermophoresis, label-free
T6 sequence (P00480 33-354): T1 sequence (P00480 33-354 C303A) with A271C

[7] = target: T6, hOTC (human ornithine transcarbamylase); test: thermal shift assay; details: 10 mM L-norvaline with carbamoyl phosphate present; 4 µM enzyme; storage buffer

| SMILES | Kd [1] [nM] | Kd [2] [µM] | Kd [3] [nM] | Kd [4] [µM] | Kd [5] [nM] | Kd [6] [nM] | Tm increase relative to CP alone [7] [°C] |
| --- | --- | --- | --- | --- | --- | --- | --- |
| NC(=O)OP(=O)(O)O [CP, carbamoyl phosphate] | 190 | 25 | 430 | 110 | 320 | 230 |  |
| CCC[C@H](N)C(=O)O [NVA, L-norvaline] |  |  |  |  |  |  | 2 |
